Laboratory results: ChEMBL document CHEMBL1156980, “Synthesis and biological evaluation of 8-oxoadenine derivatives as toll-like receptor 7 agonists introducing the antedrug concept” (J Med Chem, 2010)
pEC50: −log10 of the molar value. Calls of active or inactive are those of the source. The rule behind the calls is not given here.

Tests used:
Toll-like receptor 7 = molecular target: T1, Toll-like receptor 7 (Homo sapiens, UniProt Q9NYK1); test: Agonist activity at human TLR7 expressed in HEK293 cells coexpressing pNiFty2-SEAP reporter by reporter gene assay; type: functional, cell-based
T1 sequence (Q9NYK1 whole entry): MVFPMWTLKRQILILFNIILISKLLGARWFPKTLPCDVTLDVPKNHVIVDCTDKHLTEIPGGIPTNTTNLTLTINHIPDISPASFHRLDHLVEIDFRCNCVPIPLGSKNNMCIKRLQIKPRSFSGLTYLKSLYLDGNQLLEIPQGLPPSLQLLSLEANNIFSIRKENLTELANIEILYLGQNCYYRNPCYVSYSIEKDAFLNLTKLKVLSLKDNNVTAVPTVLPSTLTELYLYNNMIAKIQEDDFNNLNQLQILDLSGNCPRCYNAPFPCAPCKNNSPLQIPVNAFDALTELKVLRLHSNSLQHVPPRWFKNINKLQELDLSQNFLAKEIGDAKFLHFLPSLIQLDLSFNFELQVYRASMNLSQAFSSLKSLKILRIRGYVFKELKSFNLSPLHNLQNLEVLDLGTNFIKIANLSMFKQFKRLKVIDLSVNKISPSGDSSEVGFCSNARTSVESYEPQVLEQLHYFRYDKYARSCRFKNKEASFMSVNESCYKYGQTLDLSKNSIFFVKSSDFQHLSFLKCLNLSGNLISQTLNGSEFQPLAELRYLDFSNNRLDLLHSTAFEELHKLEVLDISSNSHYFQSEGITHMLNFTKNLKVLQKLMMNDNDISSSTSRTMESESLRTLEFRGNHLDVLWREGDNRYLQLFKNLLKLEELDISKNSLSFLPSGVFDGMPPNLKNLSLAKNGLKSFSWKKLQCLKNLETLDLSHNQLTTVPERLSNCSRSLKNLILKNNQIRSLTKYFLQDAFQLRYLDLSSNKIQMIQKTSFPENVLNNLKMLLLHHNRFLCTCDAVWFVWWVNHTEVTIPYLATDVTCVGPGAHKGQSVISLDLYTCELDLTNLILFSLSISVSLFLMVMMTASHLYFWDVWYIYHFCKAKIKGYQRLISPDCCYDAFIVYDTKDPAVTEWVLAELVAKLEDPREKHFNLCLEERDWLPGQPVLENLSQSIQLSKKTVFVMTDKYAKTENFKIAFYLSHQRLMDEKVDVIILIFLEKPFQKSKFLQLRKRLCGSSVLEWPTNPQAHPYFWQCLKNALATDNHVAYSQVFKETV
How it was run: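 HEK293 cells stably transfected with human TLR7 and an NF-kB-driven SEAP reporter; agonist activity read as reporter output and expressed as EC50.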

PBMC [1] = test: Induction of type 1 IFN secretion in human PBMC at 10 nM after 18 hrs by ELISA; type: cell-based; conditions: 0.01 µM
PBMC [2] = test: Induction of type 1 IFN secretion in human PBMC at 30 nM after 18 hrs by ELISA; type: cell-based; conditions: 0.03 µM
PBMC [3] = test: Induction of type 1 IFN secretion in human PBMC at 100 nM after 18 hrs by ELISA; type: cell-based; conditions: 0.1 µM
PBMC [4] = test: Induction of type 1 IFN secretion in human PBMC at 300 nM after 18 hrs by ELISA; type: cell-based; conditions: 0.3 µM
PBMC [5] = test: Induction of type 1 IFN secretion in human PBMC at 1000 nM after 18 hrs by ELISA; type: cell-based; conditions: 1 µM
Rattus norvegicus [6] = test: Antiinflammatory activity in ovalbumin and […] hydroxide adjuvant-sensitized Brown Norway rat assessed as inhibition of allergen-induced eosinophils influx at 1 mg/kg, intratracheally administered 2 hrs before allergen challenge measured after 24 hrs; type: functional, organism-based; parameters: dose 1 mg/kg
Rattus norvegicus [7] = test: Induction of IFN secretion in Brown Norway rat plasma at 0.1 mg/kg, intratracheally measured after 2 to 24 hrs by CPE reduction assay; type: organism-based; parameters: dose 0.1 mg/kg, route endotracheal; conditions: in vivo, inhaled_or_intranasal
Rattus norvegicus [8] = test: Induction of IFN secretion in Brown Norway rat plasma at up to 10 mg/kg, intratracheally measured after 2 to 24 hrs by CPE reduction assay; type: organism-based; parameters: dose 10 mg/kg, route endotracheal; conditions: in vivo, inhaled_or_intranasal
[9] = Half life in human plasma by […] analysis
Toll-like receptor 8 = molecular target: T2, Toll-like receptor 8 (Homo sapiens, UniProt Q9NR97); test: Agonist activity at TLR8; type: functional
T2 sequence (Q9NR97 whole entry): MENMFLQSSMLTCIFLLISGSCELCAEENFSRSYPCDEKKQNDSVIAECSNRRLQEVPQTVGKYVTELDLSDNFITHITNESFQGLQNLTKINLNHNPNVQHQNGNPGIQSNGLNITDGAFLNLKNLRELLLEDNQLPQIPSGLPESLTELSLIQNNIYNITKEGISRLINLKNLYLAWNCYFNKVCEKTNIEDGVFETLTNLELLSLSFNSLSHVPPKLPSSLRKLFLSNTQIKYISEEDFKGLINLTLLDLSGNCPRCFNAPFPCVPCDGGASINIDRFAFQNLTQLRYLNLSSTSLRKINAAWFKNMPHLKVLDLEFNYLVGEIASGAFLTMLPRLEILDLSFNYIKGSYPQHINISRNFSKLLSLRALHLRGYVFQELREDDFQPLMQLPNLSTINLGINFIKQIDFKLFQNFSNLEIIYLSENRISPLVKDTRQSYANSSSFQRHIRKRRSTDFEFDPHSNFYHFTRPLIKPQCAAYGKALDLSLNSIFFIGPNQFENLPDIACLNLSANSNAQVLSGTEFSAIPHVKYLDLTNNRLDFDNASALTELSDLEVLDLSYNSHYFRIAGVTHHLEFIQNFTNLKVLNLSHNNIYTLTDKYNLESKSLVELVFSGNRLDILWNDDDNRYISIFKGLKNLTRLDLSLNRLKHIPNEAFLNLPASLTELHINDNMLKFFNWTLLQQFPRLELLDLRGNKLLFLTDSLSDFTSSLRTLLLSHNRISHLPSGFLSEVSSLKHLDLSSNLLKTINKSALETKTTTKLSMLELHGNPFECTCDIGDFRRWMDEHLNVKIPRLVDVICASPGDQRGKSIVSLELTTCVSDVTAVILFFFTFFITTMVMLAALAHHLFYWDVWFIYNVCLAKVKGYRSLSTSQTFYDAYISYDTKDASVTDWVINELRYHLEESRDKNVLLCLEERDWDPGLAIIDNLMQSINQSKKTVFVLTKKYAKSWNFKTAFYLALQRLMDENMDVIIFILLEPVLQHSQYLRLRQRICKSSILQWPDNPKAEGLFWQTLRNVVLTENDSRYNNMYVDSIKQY

[10] = Half life in rat plasma by […] analysis; type: ADME, cell-free
PBMC [11] = test: Induction of type 1 IFN secretion in human PBMC at 3 nM after 18 hrs by ELISA; type: cell-based; conditions: 0.003 µM
Rattus norvegicus [12] = test: Antiinflammatory activity in ovalbumin and […] hydroxide adjuvant-sensitized intratracheally dosed Brown Norway rat assessed as inhibition of allergen-induced eosinophils influx administered 2 hrs before allergen challenge measured after 24 hrs; type: functional, organism-based
PBMC [13] = test: Induction of type 1 IFN secretion in human PBMC at 3000 nM after 18 hrs by ELISA; type: cell-based; conditions: 3 µM
How it was run: (§1)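 Human peripheral blood mononuclear cells incubated with compound; IFN in culture supernatants quantified by human ELISA.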

PBMC [14] = test: Induction of type 1 IFN secretion in human PBMC at 10000 nM after 18 hrs by ELISA; type: cell-based; conditions: 10 µM; how it was run: as §1

SMILES	pEC50 (Toll-like receptor 7)	half-life [9]	other results
COCCOc1nc(N)c2[nH]c(=O)n(Cc3ccccc3)c2n1	6.40		
CCOCc1nc2c(N)nc3ccccc3c2n1CC(C)(C)O [RESIQUIMOD]			Activity (PBMC [1]): < 1.25 nM; Activity (PBMC [2]): 1.25 nM; Activity (PBMC [3]): 5.61 nM; Activity (PBMC [4]): 7.26 nM; Activity (PBMC [5]): 7.75 nM; Activity (Rattus norvegicus [6]): Active; Activity (Rattus norvegicus [7]): Toxic; Activity (Rattus norvegicus [8]): Non-toxic
CCCCOc1nc(N)c2nc(O)n(Cc3ccccc3)c2n1	7.20		
CCCCOc1nc(N)c2[nH]c(=O)n(Cc3cccc(C(=O)OC)c3)c2n1	7.29	> 98 min	
CCCCOc1nc(N)c2[nH]c(=O)n(Cc3ccc(F)c(CC(=O)OC)c3)c2n1	7.59	13.1 min	
CCCCOc1nc(N)c2[nH]c(=O)n(Cc3ccc(CC(=O)OC)cc3)c2n1	7.99	21.9 min	
COCCOc1nc(N)c2[nH]c(=O)n(Cc3cccc(CC(=O)OC)c3)c2n1	6.51	1.4 min	
CCCCOc1nc(N)c2[nH]c(=O)n(Cc3cccc(CC(=O)OCC)c3)c2n1	6.73	9 min	
CCCCOc1nc(N)c2[nH]c(=O)n(Cc3ccc(OC)c(CC(=O)OC)c3)c2n1	8.09	> 98 min	
CCCCOc1nc(N)c2[nH]c(=O)n(Cc3ccc(C(=O)OC)cc3)c2n1	7.14	> 98 min	
CCCCOc1nc(N)c2[nH]c(=O)n(Cc3cccc(C(C)C(=O)OC)c3)c2n1 (stereo unspecified)	7.12	> 98 min	
CCCCOc1nc(N)c2[nH]c(=O)n(Cc3ccccc3CC(=O)OC)c2n1	6.33	> 98 min	
CCCCOc1nc(N)c2[nH]c(=O)n(Cc3cccc(CC(=O)OC)c3)c2n1	7.30	2.6 min	pEC50 (Toll-like receptor 8): < 5.00; half-life [10]: < 0.04 min; Activity (PBMC [11]): < 1.25 nM; Activity (PBMC [1]): 1.61 nM; Activity (PBMC [2]): 4.71 nM; Activity (PBMC [3]): 8.17 nM; Activity (PBMC [4]): 8.37 nM; Activity (PBMC [5]): 6.2 nM; Activity (Rattus norvegicus [12]): Dose-dependent effect
CCCCOc1nc(N)c2[nH]c(=O)n(Cc3cccc(CCC(=O)OC)c3)c2n1	7.06	> 98 min	
CCCCOc1nc(N)c2[nH]c(=O)n(Cc3cc(CC(=O)OC)ccc3OC)c2n1	6.97	98 min	
CCCCOc1nc(N)c2[nH]c(=O)n(Cc3cccc(CC(=O)O)c3)c2n1			Activity (PBMC [2]): < 1.25 nM; Activity (PBMC [3]): < 1.25 nM; Activity (PBMC [4]): < 1.25 nM; Activity (PBMC [5]): < 1.25 nM; Activity (PBMC [13]): 1.25 nM; Activity (PBMC [14]): 1.25 nM
CCCCOc1nc(N)c2[nH]c(=O)n(Cc3ccccc3C(=O)OC)c2n1	6.22	> 98 min	
